High-throughput results from PubChem BioAssay.
FLuc act counter: FLuc activators, initial screening, artefact control for FLuc-dependent activation tests, biochemical, ATPlite luminescence; ATPlite luciferase biochemical, 10 min; 0 = ATP-free wells, 1 = DMSO control; activation factor at 10 µM; 200,000 tested, under 10 active;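 active means luciferase activation factor, scaled between plate controls, of at least 2 with compound at 10 µM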
Target sequence (P08659 whole entry, looked up): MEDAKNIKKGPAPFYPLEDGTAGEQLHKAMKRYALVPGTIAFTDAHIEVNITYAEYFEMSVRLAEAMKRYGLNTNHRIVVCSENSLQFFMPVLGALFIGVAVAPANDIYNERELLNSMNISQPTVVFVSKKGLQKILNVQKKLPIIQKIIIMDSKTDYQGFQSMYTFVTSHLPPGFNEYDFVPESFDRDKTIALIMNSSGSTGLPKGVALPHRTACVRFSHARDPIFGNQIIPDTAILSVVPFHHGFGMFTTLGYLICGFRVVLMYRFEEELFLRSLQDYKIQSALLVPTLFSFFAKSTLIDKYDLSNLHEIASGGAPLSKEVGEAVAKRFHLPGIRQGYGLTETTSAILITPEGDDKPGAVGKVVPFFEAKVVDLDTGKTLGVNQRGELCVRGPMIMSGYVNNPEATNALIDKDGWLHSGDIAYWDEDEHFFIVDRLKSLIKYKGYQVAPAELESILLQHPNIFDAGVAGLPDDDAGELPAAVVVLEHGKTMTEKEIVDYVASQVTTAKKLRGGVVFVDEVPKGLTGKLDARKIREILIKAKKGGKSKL
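Material: luciferase plus luciferin reagent, cell-free. Medium: PBS buffer for ATP. Also added: ATP substrate, dispensed from a 10.24 µM working solution in PBS. Doses: test compounds dosed from 2 mM stocks in 100% DMSO. Incubation: 10 min post-reagent at room temperature. Technique: light output (luminescence). Read-out basis: luminescence gain marking luciferase activators.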
FLuc inh counter: firefly luciferase enzyme inhibitors, primary screen, artefact control for luciferase-based inhibitor screens, biochemical, luminescence, ATPLite; AID 1006, 2008; Luciferin 4-monooxygenase (Photinus pyralis), P08659; inhibition, % at 10 µM; actives 1.5% (n = 200,000); 10 min;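 active means inhibition above about 50% when tested at 10 µM, limit read from the data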
TRAIL sens C8: viability loss with TRAIL in NB7+C8 cells, primary screen, TRAIL sensitizer project, cell-based, ATPlite luminescence; inhibition (viability loss, TRAIL sensitization), % at 10 µM; AID 624354, 2012; actives 1% (n = 360,000);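 active means compounds causing at least 50% loss of cell viability in the single-dose screen, relative to plate controls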
PPC-1+TRAIL kill: compounds killing PPC-1 cancer cells with TRAIL present, primary screen, TRAIL potentiator project, ATPLite luminescence, uHTS. PPC-1 cells + TRAIL, ATPLite viability luminescence. cell killing (% activity), % at 4 µM or 5 µM. actives 0.41% (n = 220,000);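 active means cell killing above 50% in the first pass at 4 µM, then a duplicate retest at 5 µM averaging 50% or more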;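 further: plate controls were cells with TRAIL plus DMSO for no effect and medium-only wells lacking cells for full effect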
Starred values were filed as active, the others as inactive; . = no result given. In the library only some 1.5% were active in any assay of this set; here they are far more common.

SMILES | FLuc act counter | FLuc inh counter | TRAIL sens C8 | PPC-1+TRAIL kill
COc1ccc(NC(C)=O)cc1S(=O)(=O)N1CCN(Cc2cccs2)CC1 | . | . | -4 | .
Cc1cc(N)n(-c2cc(C)c3ccccc3n2)n1 | 0.2 | 84* | 60* | 48
O=C(COc1ccc(Cl)cc1Cl)Nc1ccccn1 | 0 | 97* | 94* | 23
O=C(Nc1cccc(OC(=O)c2ccco2)c1)c1ccco1 | 1 | 2 | 22 | 5
COc1cccc2c1C(=O)C=C(C)C2=O | 1 | -4 | -6 | 27
C(=N\c1nc2ccccc2[nH]1)/c1cccs1 | 0.3 | 71* | -7 | 12
c1ccc2cc(OCc3nc4ccccc4[nH]3)ccc2c1 | 0.3 | 73* | 37 | 22
COc1ccc(NC(=O)CN(C)C(=O)c2ccc(OCc3ccccc3)c(OC)c2)cc1 | . | . | -16 | .
Cc1ccc2nc(-c3ccc(NC(=O)CN(c4ccccc4C)S(C)(=O)=O)cc3)sc2c1 | 0.6 | 37 | 43* | 13
O=C(Nc1cccc(F)c1)c1ccc2c(c1)OCCO2 | . | . | 22 | .
CC1(C)CC[C@]2(C(=O)n3ccnc3)CC[C@]3(C)[C@H](C(=O)C=C4[C@@]5(C)C=C(C#N)C(=O)C(C)(C)[C@@H]5CC[C@]43C)[C@@H]2C1 | . | . | 88* | .
COC(=O)CC1C(=O)NCCN1C(=O)NC1CCCCC1 (stereo unspecified) | 1.1 | -7 | -6 | 14
N#CC1=C(N)OC2=C(C(=O)CC(c3ccccc3)C2)C1c1ccoc1 (stereo unspecified) | 1 | -2 | 2 | 85*
C(=N\N=C\c1cccnc1)/c1cccnc1 | 0.9 | 11 | 13 | 12
C/C(=N\NC(=O)c1ccc2c(c1)OCO2)c1cccnc1 | . | . | 31 | .
O=C(CSc1ncnc2nc[nH]c12)c1ccccc1 | 1 | 4 | 24 | 5
CCOc1ccc(OCc2cccc(C(=O)N3CCOCC3)c2)cc1 | 0.3 | 72* | 65* | 43
O=C(N/N=C/c1ccc(OC(=O)c2ccco2)cc1)c1ccccn1 | 0.5 | 52* | 26 | 34
C(=N\NC1=Nc2cccc3cccc1c23)/c1ccccc1 | 0.3 | 67* | 50* | 32
Cc1ccc(C(=O)NC2CCCCCCC2)c(Cl)c1 | . | . | 61* | .
COC(=O)c1sc(NC(=O)c2cc(-c3ccccc3)nc3ccccc23)c(C#N)c1C | 1 | 3 | 52* | 17
CCc1ccc2oc(C(=O)Nc3cccnc3)c(C)c2c1 | . | . | 42 | .
CCOC(=O)/C(=C\c1ccc(Cl)cc1)c1nc2sc(C)c(C)c2c(=O)[nH]1 | 1 | -4 | 13 | -14
Cc1ccc(C(=O)/C=C/Nc2ccccc2C(N)=O)o1 | 0.4 | 63* | 37 | 0
O=C1C=C(Nc2ccccc2)c2ccccc2C1=O | 1 | -1 | 34 | 2
SMILES | FLuc act counter | FLuc inh counter | TRAIL sens C8 | PPC-1+TRAIL kill
O=C1c2ccc(Cl)cc2S(=O)(=O)c2cccc(C(=O)N3CCN(c4ccc(Cl)cn4)CC3)c21 | . | . | 59* | .
CCC(NC(=O)CSc1nnnn1C1CC1)c1ccc(Br)cc1 (stereo unspecified) | . | . | 0 | .
COC1Cc2ccccc2N(C(N)=O)c2ccccc21 (stereo unspecified) | . | . | 9 | .
O=Cc1s/c(=N\S(=O)(=O)c2ccccc2)n(CCCCl)c1Cl | 1.1 | -6 | 61* | 26
Cc1[nH]n(-c2cccc3ccccc23)c(=O)c1/C=N/NC(=O)c1cccc([N+](=O)[O-])c1 | 1.1 | -6 | 13 | 14
CCC(=O)Oc1ccc(NC(=O)c2ccco2)cc1 | 0.4 | 61* | -1 | 13
COC(=O)c1sc2nc(C)cc(C)c2c1N | 1 | 4 | 0 | 34
O=C(c1cnc(Cl)c(Cl)c1)N1CCN(S(=O)(=O)c2ccc3ccccc3c2)CC1 | . | . | 48* | .
CCCS(=O)(=O)NC(=O)C1(C)CCCN(C(=O)c2cc(-c3cccs3)oc2C)C1 (stereo unspecified) | . | . | 2 | .
COc1ccc(C(=O)O/N=C(/C)c2cccs2)cc1 | 0 | 96* | 9 | -4
CCCCCCn1c(=O)n2n(c1=O)C[C@]1(OC(=O)NCc3ccco3)CN(S(=O)(=O)c3ccc(C)cc3)C[C@]1(O)C2 | . | . | 22 | .
Cc1cc2c(cc1C)C(c1ccccc1Br)CC(=O)N2 (stereo unspecified) | 1 | 1 | -8 | 54*
N#C/C(=C(/O)c1ccc(-c2cccc([N+](=O)[O-])c2)o1)c1nc2ccccc2s1 | 0.3 | 66* | 31 | 25
CC[C@@H](C)[C@H](CNC)NC[C@@H](Cc1cccc2ccccc12)NCCc1cccc(C(F)(F)F)c1 | . | . | 96* | .
COc1ccc(NC(=O)C2CCN(S(=O)(=O)c3ccc4c(c3)CC(C)N4C(C)=O)CC2)c(OC)c1 (stereo unspecified) | . | . | -7 | .
S=c1nc(NCc2ccc3c(c2)OCO3)c2ccccc2[nH]1 | . | . | -7 | .
CCCCCCC(=O)Nc1ccc(C(=O)N/N=C/c2cccnc2)cc1 | 1 | -2 | -5 | -11
O=C(Nc1ccc(O)cc1)/C(=C\C=C\c1ccccc1)NC(=O)c1ccccc1 | . | . | -3 | 5
C[C@@H](NC(=O)c1ncn2c1c(=O)[nH]c1cccnc12)c1ccccc1 | . | . | -7 | .
O=C(C[C@H]1C/C=C\C[C@H](NC(=O)OCC2c3ccccc3-c3ccccc32)C(=O)OC[C@H](Cc2ccccc2)NC1=O)N[C@H](CO)Cc1ccccc1 | . | . | 64* | .
COc1ccc2c(COC(=O)[C@@H]3CCCN3S(=O)(=O)c3ccc(Cl)cc3)cc(=O)oc2c1 | . | . | -1 | .
COc1ccccc1NC(=O)C(C)OC(=O)CCC1CCCCC1 (stereo unspecified) | . | . | 3 | .
Cc1ccc(S(=O)(=O)/N=C2\C=C(Nc3ccc(O)cc3)C(=O)c3ccccc32)cc1 | . | . | 93* | .
CC(C)=CC(=O)OCc1cc([N+](=O)[O-])cc2c1OCOC2 | 1 | -2 | 2 | 33
O=C(Nc1ncc(Cc2ccccc2)s1)c1cccs1 | 0.6 | 36 | 51* | 2
SMILES | FLuc act counter | FLuc inh counter | TRAIL sens C8 | PPC-1+TRAIL kill
CN(C)CC(CCC(CN(C)C)C(=O)c1ccccc1)C(=O)c1ccccc1 (stereo unspecified) | . | . | 16 | 52*
O=[N+]([O-])/C(=C\Nc1ccc(F)cc1F)S(=O)(=O)c1ccccc1 | . | . | 33 | .
O=C(NCc1ccncc1)c1ccc(S(=O)(=O)Nc2ccccc2)cc1 | . | . | 18 | .
COCc1c(C(=O)NCCc2ccc(OC(F)F)cc2)oc2ccccc12 | . | . | 4 | .
CC(C#Cc1ccc2c(c1)COc1c3ccccc3nn1-2)OC(C)(C)C (stereo unspecified) | . | . | 14 | .
CCOc1ccc(/C=C/C(=O)c2c(O)cc(C)oc2=O)cc1 | . | . | 66* | .
CCCC(=O)N1CCN(c2ccc(NC(=O)c3cccs3)cc2Cl)CC1 | 1.1 | -6 | -5 | .
Oc1ccc(-c2cn3ccccc3n2)cc1 | . | . | 63* | 38
COc1ccc(C(=O)NC2=NCCS2)cc1 | . | . | 4 | .
COc1ccc(C(=O)Nc2cccc(OC)c2)cc1 | 0.3 | 67* | 53* | 46
